From PMC11959959 (Acta Pharmaceutica Sinica. B, 2024)

Key:
B16F10 cells = experiment: Cell uptake assay in B16F10 cells; assay type: cell-based, murine; conditions: 750 kBq/mL, 5-80 min
[1] = test system: B16F10 tumor-bearing mice; experiment: PET/CT imaging in B16F10 tumor-bearing mice; assay type: in vivo; conditions: 0.5 and 1 h p.i.
In short: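 Mice bear s.c. B16F10 allografts (1×10^6 cells, left flank), imaged at tumor volume ≥100 mm³, usually day 10. They receive 200 μCi of tracer in 100 μL normal saline by tail vein. Dynamic micro-PET/CT runs for 1 h from injection, with three mice per tracer. The PEGylated tracer also gets static scans at 0.5, 1, 5, 10 and 24 h. Data are decay-corrected and given as %ID/g.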

## [^64Cu]QM-2303: 64Cu-labeled PEGibody from QM-2302 PEGylated with 4-arm PEG (KSSPHSRNSGSGSGSGSGRGDSPC; NOTA conjugated to the N-terminus; thiol group of the C-terminal cysteine linked to 4-arm PEG; labelled with ^64Cu in the cell assays)
B16F10 cells
  cell uptake / percentage of binding to integrin α5β1: greater percentage of binding to integrin α5β1 than [^64Cu]QM-2301 and [^64Cu]QM-2302
[1]
  kidney accumulation: comparable to that of [^64Cu]QM-2301
